Source: ChEMBL document CHEMBL4038338 (J Med Chem, 2017)
Calls of active or inactive are those of the source. No cut-off for these calls is given here.

Columns and labels:
[1] = target: T1, Calpain-1 catalytic subunit (Rattus norvegicus, UniProt P97571); test: (§1) Inhibition of calpain-1 in rat hippocampal slices assessed as prevention of NMDA-induced spectrin cleavage preincubated for 30 mins followed by NMDA addition measured after 5 hrs by Western blot analysis
T1 sequence (P97571 whole entry): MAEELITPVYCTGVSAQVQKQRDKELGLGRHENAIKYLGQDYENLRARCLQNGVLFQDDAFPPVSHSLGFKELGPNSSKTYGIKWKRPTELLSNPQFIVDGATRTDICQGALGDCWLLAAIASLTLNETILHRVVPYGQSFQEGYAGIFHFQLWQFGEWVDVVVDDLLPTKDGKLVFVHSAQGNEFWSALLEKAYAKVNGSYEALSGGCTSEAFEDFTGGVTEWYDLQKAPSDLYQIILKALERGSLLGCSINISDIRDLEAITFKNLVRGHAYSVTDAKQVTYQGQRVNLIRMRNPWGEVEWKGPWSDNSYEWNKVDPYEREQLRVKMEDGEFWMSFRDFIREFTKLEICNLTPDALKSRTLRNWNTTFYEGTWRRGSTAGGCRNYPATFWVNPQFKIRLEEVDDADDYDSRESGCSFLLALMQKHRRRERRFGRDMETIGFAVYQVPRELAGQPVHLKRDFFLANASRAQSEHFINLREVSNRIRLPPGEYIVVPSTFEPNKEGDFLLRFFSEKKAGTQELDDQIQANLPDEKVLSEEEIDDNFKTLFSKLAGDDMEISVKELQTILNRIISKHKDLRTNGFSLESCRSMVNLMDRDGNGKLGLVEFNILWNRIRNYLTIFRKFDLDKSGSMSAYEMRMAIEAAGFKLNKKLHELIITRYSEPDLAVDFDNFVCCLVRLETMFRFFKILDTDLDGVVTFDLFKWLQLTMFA
Summary of the method: (§2)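 Organotypic rat hippocampal slice cultures kept 6–8 days in 2% serum medium; 30 min inhibitor pre-incubation, then 10 µM NMDA for 5 h at 34°C, 5% CO2. Slices lysed; 150/145 kDa spectrin breakdown products quantified by densitometric Western blot with anti-spectrin alpha chain antibody.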

[2] = target: T2, Calpain-1 catalytic subunit (Rattus norvegicus) (UniProt P97571); test: as §1; summary of the method: as §2
T2 sequence (whole entry): T1 sequence (P97571 whole entry)

[3] = target: T3, Calpain-1 catalytic subunit (Homo sapiens) (UniProt P07384); test: Inhibition of human erythrocytes calpain-1 using Suc-Leu-Tyr-AMC as substrate in presence of up to 10 mM glutathione by kinetic fluorescence assay
T3 sequence (whole entry): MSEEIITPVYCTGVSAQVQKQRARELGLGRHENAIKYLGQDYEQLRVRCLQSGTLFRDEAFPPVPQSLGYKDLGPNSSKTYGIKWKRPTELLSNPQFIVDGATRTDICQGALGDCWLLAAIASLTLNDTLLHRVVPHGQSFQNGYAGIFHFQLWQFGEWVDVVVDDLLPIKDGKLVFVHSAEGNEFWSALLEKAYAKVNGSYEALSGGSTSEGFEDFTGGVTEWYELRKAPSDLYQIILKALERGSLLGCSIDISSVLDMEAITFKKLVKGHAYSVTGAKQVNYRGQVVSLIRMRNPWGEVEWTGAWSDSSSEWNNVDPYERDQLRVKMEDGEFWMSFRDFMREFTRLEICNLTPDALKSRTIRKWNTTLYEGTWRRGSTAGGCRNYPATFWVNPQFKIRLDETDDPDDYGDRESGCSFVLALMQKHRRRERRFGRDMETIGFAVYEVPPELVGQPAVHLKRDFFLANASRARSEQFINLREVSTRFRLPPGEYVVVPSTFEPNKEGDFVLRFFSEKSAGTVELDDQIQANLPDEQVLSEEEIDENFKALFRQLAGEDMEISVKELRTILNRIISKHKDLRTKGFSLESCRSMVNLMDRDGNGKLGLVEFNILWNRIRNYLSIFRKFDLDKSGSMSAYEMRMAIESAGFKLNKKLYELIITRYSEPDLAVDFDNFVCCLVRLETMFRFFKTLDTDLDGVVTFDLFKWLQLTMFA

Homo sapiens [4] = organism: Homo sapiens; test: Selectivity ratio of Ki for recombinant human cathepsin S expressed in Escherichia coli to Ki for human erythrocytes calpain-1
Summary of the method: (§3)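 Ki ratios from kinetic fluorescence assays. Cathepsins B (0.25 nM), L (1 nM), K (3 nM) and S (0.5 nM) in MES buffer at pH 6.0. All at room temperature; Ki by Cheng-Prusoff.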

[5] = target: T4, Calpain-1 catalytic subunit (Homo sapiens, UniProt P07384); test: Inhibition of human erythrocytes calpain-1 using Suc-Leu-Tyr-AMC as substrate by kinetic fluorescence assay; details: read-out: Ki
T4 sequence (P07384 whole entry): T3 sequence (whole entry)

[6] = Selectivity ratio of Ki for human liver cathepsin B to Ki for human erythrocytes calpain-1
[7] = Selectivity ratio of Ki for human liver cathepsin L to Ki for human erythrocytes calpain-1
[8] = Solubility of the compound; type: physicochemical
[9] = Thiol reactivity using recombinant human full length 13C-labeled La antigen (100 to 324 residues) expressed in Escherichia coli BL21(DE3) by ALARM NMR
Homo sapiens [10] = organism: Homo sapiens; test: Selectivity ratio of Ki for recombinant human procathepsin K expressed in Escherichia coli to Ki for human erythrocytes calpain-1; summary of the method: as §3
Cathepsin B = Cathepsin B (Homo sapiens, UniProt P07858); test: Inhibition of human liver cathepsin B using Z-Phe-Arg-AMC as substrate by kinetic fluorescence assay
[11] = target: Cathepsin C (Dipeptidyl peptidase 1) (Homo sapiens, UniProt P53634); test: Inhibition of Cathepsin C (unknown origin) at 10 uM
Cathepsin S = Cathepsin S (Homo sapiens, UniProt P25774); test: Inhibition of human cathepsin S expressed in Escherichia coli using Z-Val-Val-Arg-AMC as substrate by kinetic fluorescence assay
Cathepsin K = target: T5, Cathepsin K (Homo sapiens, UniProt P43235); test: Inhibition of human procathepsin K expressed in Escherichia coli using Z-Gly-Pro-Arg-AMC as substrate by kinetic fluorescence assay
T5 sequence (P43235 whole entry): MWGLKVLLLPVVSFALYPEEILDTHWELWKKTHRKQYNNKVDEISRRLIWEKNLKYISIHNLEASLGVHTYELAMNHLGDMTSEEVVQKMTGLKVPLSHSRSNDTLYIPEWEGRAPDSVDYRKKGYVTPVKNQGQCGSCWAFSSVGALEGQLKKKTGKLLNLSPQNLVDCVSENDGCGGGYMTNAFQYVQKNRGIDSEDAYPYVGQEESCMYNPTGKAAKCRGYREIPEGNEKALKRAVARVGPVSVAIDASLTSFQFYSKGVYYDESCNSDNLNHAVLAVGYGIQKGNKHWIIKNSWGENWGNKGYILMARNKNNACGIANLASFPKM
Summary of the method: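 Cathepsin K at 3 nM, activated from E. coli-expressed recombinant human procathepsin K. Substrate 10 µM Z-Gly-Pro-Arg-AMC in MES/EDTA/Brij 35/L-cysteine buffer, pH 6.0, room temperature. Ki obtained via Cheng-Prusoff from IC50. Mean of 2–4 curves.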

[12] = target: T6, Pro-cathepsin H (Homo sapiens) (UniProt P09668); test: Inhibition of Cathepsin H (unknown origin) at 10 uM
T6 sequence (whole entry): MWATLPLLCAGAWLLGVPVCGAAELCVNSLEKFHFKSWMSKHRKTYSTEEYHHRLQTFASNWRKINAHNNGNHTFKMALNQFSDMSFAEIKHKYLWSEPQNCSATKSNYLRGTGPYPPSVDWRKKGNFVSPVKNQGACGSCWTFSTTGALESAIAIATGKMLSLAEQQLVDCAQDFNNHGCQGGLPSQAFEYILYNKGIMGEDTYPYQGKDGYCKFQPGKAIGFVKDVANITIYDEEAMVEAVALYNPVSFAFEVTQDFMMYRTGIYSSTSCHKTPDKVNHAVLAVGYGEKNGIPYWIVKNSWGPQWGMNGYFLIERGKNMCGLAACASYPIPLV

[13] = Inhibition of human liver cathepsin L using Z-Phe-Arg-AMC as substrate by kinetic fluorescence assay

Cathepsin C (Dipeptidyl peptidase 1), sequence (P53634 25-134 limits assumed): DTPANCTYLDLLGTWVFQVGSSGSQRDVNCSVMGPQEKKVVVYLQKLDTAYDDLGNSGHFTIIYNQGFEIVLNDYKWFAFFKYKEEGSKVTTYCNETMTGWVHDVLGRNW
Cathepsin C (Dipeptidyl peptidase 1), sequence (P53634 231-394 limits assumed): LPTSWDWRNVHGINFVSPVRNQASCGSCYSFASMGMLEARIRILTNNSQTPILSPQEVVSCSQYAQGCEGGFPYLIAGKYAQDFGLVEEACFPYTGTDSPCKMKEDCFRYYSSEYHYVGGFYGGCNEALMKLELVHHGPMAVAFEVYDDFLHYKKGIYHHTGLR
Cathepsin C (Dipeptidyl peptidase 1), sequence (P53634 395-463 limits assumed): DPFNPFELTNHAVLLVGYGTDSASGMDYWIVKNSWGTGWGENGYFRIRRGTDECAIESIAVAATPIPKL
Cathepsin S, sequence (P25774 whole entry): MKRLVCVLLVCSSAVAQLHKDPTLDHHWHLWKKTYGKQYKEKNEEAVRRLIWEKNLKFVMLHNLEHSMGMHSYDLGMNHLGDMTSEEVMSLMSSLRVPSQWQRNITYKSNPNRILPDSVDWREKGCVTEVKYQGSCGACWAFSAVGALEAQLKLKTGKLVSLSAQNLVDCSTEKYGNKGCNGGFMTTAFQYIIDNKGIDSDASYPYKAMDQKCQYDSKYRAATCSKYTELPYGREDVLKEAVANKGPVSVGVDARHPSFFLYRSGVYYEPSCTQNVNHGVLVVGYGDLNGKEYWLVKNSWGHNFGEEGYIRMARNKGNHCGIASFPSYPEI

| IC50 [1] [nM] | fIC50 [2] [nM] | inhibition [3] | Ki [5] [nM] | solubility [8] | Ki (Cathepsin B) [nM] | inhibition at 10 µM [11] [%] | Ki (Cathepsin S) [nM] | Ki (Cathepsin K) [nM] | inhibition [12] [%] | Ki [13] [nM] | SMILES | Ratio Ki (Homo sapiens [4]) | Ratio Ki [6] | Ratio Ki [7] | Thiol reactivity [9] | Ratio Ki (Homo sapiens [10]) |
| --- | --- | --- | --- | --- | --- | --- | --- | --- | --- | --- | --- | --- | --- | --- | --- | --- |
| 2020 | 65 | Active | 8 | Insoluble |  |  |  |  |  |  | NC(=O)C(=O)C(Cc1ccccc1)NC(=O)c1cccnc1-n1cc2c(n1)-c1ccccc1OC2 (stereo not drawn) | > 500 | 29 | 278 | Metabolite not detected | 47 |
|  |  | Active | 56 |  | 28 | 94 | 3290 | 1.8 | 84 | 137 | CCN(CC)Cc1ccc(/C=C/c2ccccc2C(=O)NC(Cc2ccccc2)C(=O)C(N)=O)cc1 (stereo not drawn) | 59 | <1 | 2.5 | Metabolite not detected | < 0.1 |
